Assay results as given in ChEMBL document CHEMBL1143246, “Design and synthesis of bicyclic pyrimidinones as potent and orally bioavailable HIV-1 integrase inhibitors” (J Med Chem, 2008).

How the values were obtained:
Liver [1] = assay: Metabolic stability in dog liver microsomes in presence of NADPH and UDPGA; assay type: ADME, Canis lupus familiaris, Microsome
In short: (§1)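 Multiple time points over 1 h: compound 1 µM with liver microsomes 1 mg/mL, in the presence of both UDPGA and NADPH; degradation followed by LC/MS/MS.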

Liver microsomes [2] = assay: Metabolic stability in rat liver microsomes in presence of NADPH and UDPGA; assay type: ADME, Microsome; in short: as §1
[3] = Protein binding in dog plasma; assay type: ADME, cell-free, Canis lupus familiaris; conditions: read-out: PPB (converted)
In short: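 Plasma protein binding measured by ultrafiltration after incubation at 37 °C for 1 h.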

[4] = Plasma clearance in dog at 1 mg/kg, iv or 2 mg/kg, po; assay type: ADME, organism-based, Canis lupus familiaris
In short: (§2)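 In vivo PK: iv dosing in DMSO/PEG400/H₂O mixtures, oral dosing as methylcellulose suspension. Half-life was taken after iv dosing; AUC and Cmax after po dosing.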

[5] = test system: Human immunodeficiency virus 1; assay: Antiviral activity against HIV1 in human MT4 cell assessed as inhibition of virus spread in presence of 10% fetal bovine serum; assay type: functional; conditions: Human immunodeficiency virus 1, MT4; read-out: CIC95
In short: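 Spread of HIV-1 infection in MT-4 human T-lymphoid cell culture with 10% fetal bovine serum; CIC95 is the concentration inhibiting spread by ≥95%; mean of at least three independent experiments.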

[6] = Protein binding in rat plasma; assay type: ADME, cell-free; conditions: read-out: PPB (converted)
In short: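 Plasma protein binding was measured by ultrafiltration after a 1 h incubation of compound in plasma at 37 °C.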

[7] = Plasma clearance in rat at 3 mg/kg, po or 3 mg/kg, iv; assay type: ADME, organism-based; in short: as §2
[8] = Inhibition of recombinant HIV1 integrase strand transfer activity
[9] = test system: Human immunodeficiency virus 1; assay: Antiviral activity against HIV1 in human MT4 cell assessed as inhibition of virus spread in presence of 50% normal human serum; assay type: functional; conditions: Human immunodeficiency virus 1, MT4; read-out: CIC95
In short: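 Spread of HIV-1 infection in MT-4 human T-lymphoid cell culture with 50% normal human serum; CIC95 is the concentration inhibiting spread by ≥95%; mean of at least three independent experiments.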

[10] = Oral bioavailability in rat at 3 mg/kg; assay type: ADME, organism-based; conditions: in vivo; in short: as §2
[11] = Oral bioavailability in dog at 2 mg/kg; assay type: ADME, organism-based, Canis lupus familiaris; conditions: in vivo; in short: as §2
Homo sapiens = organism: Homo sapiens; assay: Protein binding in human plasma; conditions: read-out: PPB (converted)
Liver microsomes [12] = assay: Metabolic stability in rat liver microsomes in presence of UDPGA; assay type: ADME, Microsome
Liver [13] = assay: Metabolic stability in dog liver microsomes in presence of NADPH; assay type: ADME, Canis lupus familiaris, Microsome
In short: (§3)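 Liver microsomes (1 mg/mL) with test compound at 2 µM, incubated with UDPGA or NADPH; degradation measured by LC/MS/MS after 1 h.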

Liver [14] = assay: Metabolic stability in dog liver microsomes in presence of UDPGA; assay type: ADME, Canis lupus familiaris, Microsome
Liver microsomes [15] = assay: Metabolic stability in human liver microsomes in presence of NADPH; assay type: ADME, Microsome; in short: as §3
Liver microsomes [16] = assay: Metabolic stability in human liver microsomes in presence of UDPGA; assay type: ADME, Microsome; in short: as §3
Liver microsomes [17] = assay: Metabolic stability in rat liver microsomes in presence of NADPH; assay type: ADME, Microsome; in short: as §3
[18] = Half life in dog at 1 mg/kg, iv; assay type: ADME, organism-based, Canis lupus familiaris; parameters: dose 1 mg/kg, route intravenous; conditions: in vivo; in short: as §2
[19] = Volume of distribution at steady state in dog at 1 mg/kg, iv or 4 mg/kg, po; assay type: ADME, organism-based, Canis lupus familiaris; conditions: in vivo, read-out: Vdss
In short: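 Dogs received 1 mg/kg intravenously in DMSO/PEG400/H₂O (20%-40%-40%) and 4 mg/kg orally as a 1% methylcellulose suspension. Volume of distribution was derived from the plasma concentration data.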

[20] = Cmax in rat at 10 mg/kg, po; assay type: ADME, organism-based; parameters: dose 10 mg/kg, route oral; conditions: in vivo; in short: as §2
[21] = Half life in rat at 3 mg/kg, iv; assay type: ADME, organism-based; parameters: dose 3 mg/kg, route intravenous; conditions: in vivo; in short: as §2
[22] = Plasma clearance in dog at 1 mg/kg, iv or 4 mg/kg, po; assay type: ADME, organism-based, Canis lupus familiaris; in short: as §2
[23] = AUC in rat at 10 mg/kg, po; assay type: ADME, organism-based; parameters: dose 10 mg/kg, route oral; conditions: plasma; in short: as §2
[24] = Cmax in rat at 3 mg/kg, po; assay type: ADME, organism-based; parameters: dose 3 mg/kg, route oral; conditions: in vivo; in short: as §2
[25] = AUC in rat at 3 mg/kg, po; assay type: ADME, organism-based; parameters: dose 3 mg/kg, route oral; conditions: plasma; in short: as §2
[26] = Oral bioavailability in dog at 4 mg/kg; assay type: ADME, organism-based, Canis lupus familiaris; conditions: in vivo; in short: as §2
[27] = Volume of distribution at steady state in rat at 3 mg/kg, iv or 3 mg/kg, po; assay type: ADME, organism-based; conditions: in vivo, read-out: Vdss

IC50 [8]	SMILES	IC95 [5]	IC95 [9]	also measured
7 nM	CN1CCN(S(=O)(=O)N(C)[C@H]2CCCn3c2nc(C(=O)NCc2ccc(F)cc2)c(O)c3=O)CC1	6 nM	6 nM	Stability (Liver [1]): 8 µL/min/mg; Stability (Liver microsomes [2]): 10 µL/min/mg; fraction unbound [3]: 0.18; clearance [4]: 23 mL/min/kg; fraction unbound [6]: 0.24; clearance [7]: 98 mL/min/kg; bioavailability [10]: 15%
5 nM	CN(C)S(=O)(=O)N(C)[C@H]1CCCn2c1nc(C(=O)NCc1ccc(F)cc1)c(O)c2=O	12 nM	31 nM	bioavailability [11]: 16%; fraction unbound (Homo sapiens): 0.13; clearance [4]: 3.8 mL/min/kg; clearance [7]: 14 mL/min/kg; bioavailability [10]: 49%
7 nM	CN(C(=O)CS(=O)(=O)N(C)C)[C@H]1CCCn2c1nc(C(=O)NCc1ccc(F)cc1)c(O)c2=O	16 nM	31 nM	Stability (Liver microsomes [12]): 47 %/hr; Stability (Liver [13]): 15 %/hr; fraction unbound [3]: 0.29; fraction unbound (Homo sapiens): 0.22; Stability (Liver [14]): 24 %/hr; Stability (Liver microsomes [15]): 36 %/hr; Stability (Liver microsomes [16]): 46 %/hr; fraction unbound [6]: 0.26; clearance [7]: 55 mL/min/kg; Stability (Liver microsomes [17]): 51 %/hr; bioavailability [10]: 17%
12 nM	CN(C)C(=O)C(=O)N(C)[C@H]1CCCn2c1nc(C(=O)NCc1ccc(F)cc1)c(O)c2=O	33 nM	43 nM	half-life [18]: 1.7 h; Vd [19]: 1.2 L/kg; Cmax [20]: 2500 nM; half-life [21]: 14 h; clearance [22]: 15 mL/min/kg; fraction unbound [3]: 0.34; AUC [23]: 3.8 µM·h; Cmax [24]: 2000 nM; AUC [25]: 2.5 µM·h; fraction unbound (Homo sapiens): 0.37; fraction unbound [6]: 0.16; clearance [7]: 11 mL/min/kg; bioavailability [26]: 39%; Vd [27]: 3 L/kg; bioavailability [10]: 47%
16 nM	CN(C1CCCCn2c1nc(C(=O)NCc1ccc(F)cc1)c(O)c2=O)S(C)(=O)=O (racemic)	31 nM	125 nM	
18 nM	CN(C(=O)C(F)F)C1CCCn2c1nc(C(=O)NCc1ccc(F)cc1)c(O)c2=O (racemic)	500 nM	1000 nM	
8 nM	CC(=O)N(C)C1CCCCn2c1nc(C(=O)NCc1ccc(F)cc1)c(O)c2=O (racemic)	250 nM	500 nM	
9 nM	CC(=O)N(C)C1CCn2c1nc(C(=O)NCc1ccc(F)cc1)c(O)c2=O (racemic)	> 1000 nM	> 1000 nM	
6 nM	CC(=O)N(C)C1CCCn2c1nc(C(=O)NCc1ccc(F)cc1)c(O)c2=O (racemic)	1000 nM	1000 nM	
17 nM	CN(C(=O)CS(C)(=O)=O)C1CCCCn2c1nc(C(=O)NCc1ccc(F)cc1)c(O)c2=O (racemic)	63 nM	125 nM	
5 nM	CN(C)S(=O)(=O)N(C)C1CCCn2c1nc(C(=O)NCc1ccc(F)cc1)c(O)c2=O (racemic)	16 nM	21 nM	
45 nM	CN(C)S(=O)(=O)N(C)C1CCn2c1nc(C(=O)NCc1ccc(F)cc1)c(O)c2=O (racemic)	> 1000 nM	> 1000 nM	
10 nM	CN(C)S(=O)(=O)N(C)C1CCCCn2c1nc(C(=O)NCc1ccc(F)cc1)c(O)c2=O (racemic)	31 nM	125 nM	
7 nM	Cc1nn(C)c(C)c1S(=O)(=O)N(C)C1CCCn2c1nc(C(=O)NCc1ccc(F)cc1)c(O)c2=O (racemic)	21 nM	63 nM	Stability (Liver microsomes [12]): 94 %/hr; Stability (Liver [14]): 78 %/hr; Stability (Liver microsomes [16]): 90 %/hr
7 nM	CS(=O)(=O)CC(=O)NC1CCCn2c1nc(C(=O)NCc1ccc(F)cc1)c(O)c2=O (racemic)	1000 nM	1000 nM	
6 nM	CN(C(=O)CS(C)(=O)=O)C1CCCn2c1nc(C(=O)NCc1ccc(F)cc1)c(O)c2=O (racemic)	16 nM	22 nM	fraction unbound (Homo sapiens): 0.3
9 nM	CN(C(=O)CS(=O)(=O)N(C)C)C1CCCn2c1nc(C(=O)NCc1ccc(F)cc1)c(O)c2=O (racemic)	16 nM	47 nM	fraction unbound (Homo sapiens): 0.19
12 nM	CN(C1CCCn2c1nc(C(=O)NCc1ccc(F)cc1)c(O)c2=O)S(C)(=O)=O (racemic)	26 nM	86 nM	Stability (Liver microsomes [12]): 88 %/hr; Stability (Liver [14]): 29 %/hr; Stability (Liver microsomes [16]): 74 %/hr; clearance [7]: 48 mL/min/kg; bioavailability [10]: 47%
3 nM	CN(C(=O)Cn1cccn1)C1CCCn2c1nc(C(=O)NCc1ccc(F)cc1)c(O)c2=O (racemic)	> 1000 nM	> 1000 nM	
10 nM	CN(C(=O)c1nc2ncccn2n1)C1CCCn2c1nc(C(=O)NCc1ccc(F)cc1)c(O)c2=O (racemic)	250 nM	250 nM	
